This data set is described as follows: Toxicity liver stage against HepG2, at 10uM. The format is cell-based. More on the design: test concentration 10 uM, cell line HepG2-A16-CD81EGFP. The settings on record: human, HepG2-A16-CD81EGFP cells; read-out: INHIBITION
The essentials: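 Uninfected HepG2-A16-CD81EGFP cells, 3 × 10^3 per well, 1536-well, plated on prespotted compound at 10 μM final, parasite-free screening media added to match infected plates; puromycin 10 μM positive, DMSO 0.5% negative; run in parallel with 48 h PbLuc assay at 37 °C, 5% CO2; viability by CellTiter-Glo luminescence, normalized to controls.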
Regarding `O=C1CO[C@H]2CN(S(=O)(=O)c3ccccc3)C[C@H]2N1c1ccccc1`, the cytotoxicity at 10 µM is -2.6%.

In the case of `O=C1N[C@@H]2CCN(C(=O)C3CC3)[C@@H]2C(=O)N1c1ccc(F)cc1`, the cytotoxicity at 10 µM is -1.8%. Take `O=C1N[C@@H]2CCN(C(=O)c3ccccc3)[C@@H]2C(=O)N1Cc1ccccc1`: the cytotoxicity at 10 µM was -1.84%. For the compound `COc1ccc(Nc2nc(N)c(C(C)=O)s2)cc1Cl`, the cytotoxicity at 10 µM amounted to 0.833%. Under `CNC(=O)c1cnc2c(C)csc2c1` stands -22.3%; under `O=C1CCC2(CCN(Cc3ccsc3)CC2)N1Cc1ccccc1`, 0.552%; under `O=C([C@H]1CCCO1)N1CCC2(CC1)C(=O)N(CC1CC1)c1ccccc12`, 8.5%. Consider `CN(C)CCN1CCN(C)C2(CCN(c3nccs3)CC2)C1=O`, for which the cytotoxicity at 10 µM was -1.92%. `Cc1nnc([C@H]2C[C@H]3OCC[C@H]3N(S(=O)(=O)CC(C)C)C2)o1`: the cytotoxicity at 10 µM was -5.27%. `CC1CCN(S(=O)(=O)c2cccn(CC(=O)N3CCOCC3)c2=O)CC1`: the cytotoxicity at 10 µM was found to be 2.11%. Consider `O=C(CCCC(=O)NCc1cccc(Br)c1)NCCN1CCCC1`, for which the cytotoxicity at 10 µM is -7.47%. For the compound `Cc1cccc2c1ccn2CCC(=O)O`, the cytotoxicity at 10 µM worked out at 7.47%. `Cc1noc(C)c1C(=O)N[C@@H]1CCC[C@@H](Oc2ccccc2)[C@@H]1O`: the cytotoxicity at 10 µM stood at 4.72%. To `CS(=O)(=O)N1CCCC(n2nnn(-c3ccccc3)c2=O)C1` (stereo unspecified) belongs -6.17%; to `COCCNC(=O)C1(CCCc2cccnc2)CCCN1C` (stereo unspecified), 20.1%; to `CCCC(=O)N1CCCC(C(=O)c2cnn(-c3ccc(F)cc3)c2N)C1` (stereo unspecified), 4.67%. `O=C(O)CCCC(=O)NCC1(O)CCN(c2ccnc3cccnc23)C1` (stereo unspecified): the cytotoxicity at 10 µM turned out to be 5.09%. In the case of `CN(C)c1nccnc1C1CCN(C2CCCCC2O)CC1` (stereo unspecified), the cytotoxicity at 10 µM stood at 8.12%.

Regarding `O=C1CCC[C@]2(CN(S(=O)(=O)N3CCCCC3)C[C@H]2c2cccnc2)N1`, the cytotoxicity at 10 µM is -0.217%.

Regarding `CN(C)Cc1ccnc(C2CN(CCc3ccccc3)CCO2)n1` (stereo unspecified), the cytotoxicity at 10 µM was -16.5%.

Regarding `C[C@]1(O)CN(Cc2cccc(C(=O)O)c2)CC[C@@H]1Oc1cccc(F)c1`, the cytotoxicity at 10 µM was -5.64%. To `CCCn1cc(C(=O)N2CCCC(Cc3nccs3)C2)cn1` (stereo unspecified) belongs -11.4%; to `CC(C)n1cc(C(=O)N2Cc3ccccc3OC3(CCOCC3)C2)cn1`, 6.61%. For the compound `O=C(NC1CC1)C1CCc2nnc(-c3cccc(C(F)(F)F)c3)n21` (stereo unspecified), the cytotoxicity at 10 µM worked out at 8.6%.

In the case of `CN(C)C(=O)c1nc(-c2ccc(S(C)(=O)=O)cc2)c2ccccn12`, the cytotoxicity at 10 µM was 8.77%. In the case of `COc1c(C(=O)NC(C)Cc2ccccc2Cl)c(C)nn1C` (stereo unspecified), the cytotoxicity at 10 µM was -0.686%. Under `CC(NCc1nnc2n1CCCC2)c1nc(-c2cccs2)no1` (stereo unspecified) stands -39.5%; under `Cc1ccc2c(c1)C(NCc1ccccn1)CC2` (stereo unspecified), 5.47%; under `Cc1ccc(C(C)(O)CNC(=O)CCn2ccnc2C(C)C)o1` (stereo unspecified), 8.53%. Under `O=C(c1ccc2c(c1)OCCCO2)N1CCCCC1C1OCCO1` (stereo unspecified) stands -0.158%. Under `CN(CCn1cnnc1)C(=O)c1ccnc(OC2CCC2)c1` stands 5.1%; under `CCCc1n[nH]c(C2CN(C(=O)Cc3ccc(C)nc3)CCO2)n1` (stereo unspecified), 6.73%; under `Cc1cnn(CC2CCCN2C(=O)CCc2c(C)noc2C)c1` (stereo unspecified), -5.81%. Take `COc1cccc2c1N(Cc1noc(C3CC3)n1)CCC2`: the cytotoxicity at 10 µM is -5.59%.

In the case of `N#Cc1c(N2CCCN(C3CCOCC3)CC2)nc2ccccn12`, the cytotoxicity at 10 µM is 14.7%.

Consider `O=c1cc(CN2CCC(CCc3ccc(O)cc3)CC2)[nH]c(=O)[nH]1`, for which the cytotoxicity at 10 µM was -0.885%.

With `O=C(CNC(=O)C1CCCC1)NCC(O)c1ccc2ccccc2c1` (stereo unspecified), the cytotoxicity at 10 µM is 0.587%.

Consider `COc1ccc(C(C#N)NC(=O)Cc2ccc(F)c(F)c2)c(OC)c1` (stereo unspecified), for which the cytotoxicity at 10 µM stood at 21.6%. Under `COCc1c(Cl)cccc1NC(=O)NCc1cccc(N(C)C)n1` stands 0.217%; under `CC(C)C(NC(=O)NCc1cccnc1N(C)C)c1cccs1` (stereo unspecified), -1.86%; under `O=C(CCN1CCSCC1c1ccccc1)N1CCOCC1` (stereo unspecified), -12.5%. Turning to `CC(=O)c1ccc(CNC(=O)c2c(C)cc(C)cc2C)nc1C`, the cytotoxicity at 10 µM stood at 9.31%. To `Cc1ccc(CNC(=O)N2CCCCC2CCNS(C)(=O)=O)cc1` (stereo unspecified) belongs -0.524%; to `Cc1nn(C)c(C)c1C(=O)N1CCOCC1CC(=O)c1ccco1` (stereo unspecified), -11.4%. To `CS(=O)(=O)N1CCO[C@@H]2CN(C(=O)c3ccnnc3)C[C@@H]2C1` belongs 5.97%; to `Cn1cc(-c2ncc3c(c2C(=O)O)CCN(CC2CCOC2)C3)cn1` (stereo unspecified), -94.6%. Take `CC(C)C(=O)N1CCC2(COCc3cnc(-c4cccnc4)nc32)C1` (stereo unspecified): the cytotoxicity at 10 µM is -102%.

With `CC(C)NC(=O)C1CN(C(=O)Nc2ccccc2)CC12CCOCC2` (stereo unspecified), the cytotoxicity at 10 µM is 4.58%. Take `COc1cc(-c2cc(N)ncn2)cc(OC)c1OC`: the cytotoxicity at 10 µM is -5.11%.

As to `CC(C)Nc1cc(N2CCCC3(CN(C)C(=O)O3)C2)ncn1` (stereo unspecified), the cytotoxicity at 10 µM was -53%.

In the case of `CCN1CC(C(=O)NCc2noc(Cc3ccccc3)n2)CCC1=O` (stereo unspecified), the cytotoxicity at 10 µM is -4.7%. In the case of `CC(C)=CCN1CCN(C(=O)c2cc(C(C)C)on2)[C@H]2CS(=O)(=O)C[C@H]21`, the cytotoxicity at 10 µM amounted to 3.54%.

With `O=C1COc2ccccc2N1CCCn1cnnn1`, the cytotoxicity at 10 µM stood at 6.05%.

Turning to `CC(C)(N)c1cn(C2CCN(C(=O)CCC3CCCCC3)CC2)nn1`, the cytotoxicity at 10 µM was -6.53%. `COc1ccccc1-n1nc(C(C)C)nc1Cc1nnc(N)s1`: the cytotoxicity at 10 µM was 6.48%.

On to `Cc1cccc(C(C(=O)NCCc2nc(C)cc(=O)[nH]2)N(C)C)c1` (stereo unspecified), for which the cytotoxicity at 10 µM was -6.24%. Turning to `O=C(c1cnc(O)cn1)N1CCCC1c1nc2cc(F)ccc2[nH]1` (stereo unspecified), the cytotoxicity at 10 µM is 7.72%.

For the compound `COc1ccc(S(=O)(=O)N[C@H]2CN(C(C)=O)C[C@@H]2C(C)C)cc1F`, the cytotoxicity at 10 µM is -0.277%. `c1ccc(CN2CCC(NCCSc3cnn[nH]3)CC2)cc1`: the cytotoxicity at 10 µM was -5.16%. Consider `Cc1cc(C)c2nc(CNC3CCCNC3=O)cc(O)c2c1` (stereo unspecified), for which the cytotoxicity at 10 µM amounted to 5.84%. To `C[C@@H]1CN(c2ccc(Cl)cn2)CC[C@@]1(O)C1CCOCC1` belongs -2.54%. As to `COc1cc(-n2ccnc2-c2ccc(C(=O)O)s2)ccc1NC(C)=O`, the cytotoxicity at 10 µM worked out at 2.74%. For `COCCN(C)C[C@@H]1CN(C(=O)c2sc3ccccc3c2C)C[C@@H]1CO`, the cytotoxicity at 10 µM is -7.13%. Consider `O=C(Nc1cnc2n1CCCC2)c1cccc(-n2cnnc2)c1`, for which the cytotoxicity at 10 µM is -4.34%.

Regarding `CCc1cc(-c2cc[nH]n2)nc(N2CCOCC2)n1`, the cytotoxicity at 10 µM stood at 7.04%. Under `Cc1[nH]c2c(F)cccc2c1CC(=O)N1CCCC(N)CC1` (stereo unspecified) stands 3.26%; under `CCCC1(CO)CCCN(C(=O)CN2CCN(CC)CC2)C1` (stereo unspecified), 0.854%. For the compound `COCc1ncc(CN2CC[C@@H](NC(=O)c3cccnc3)[C@H](O)C2)cn1`, the cytotoxicity at 10 µM was -7.28%. Regarding `CCNc1ncc(C(=O)N2CCC(c3ccccc3C(=O)O)C2)cn1` (stereo unspecified), the cytotoxicity at 10 µM is -6.41%. Consider `c1coc(-c2nnc(CN3CCCC3Cn3cncn3)o2)c1` (stereo unspecified), for which the cytotoxicity at 10 µM was -5.46%. As to `CCOCC(=O)N1CSCC1C(=O)N(C)Cc1ccco1` (stereo unspecified), the cytotoxicity at 10 µM is -11%. For `CS(=O)(=O)N1CCN(C(=O)CCn2cccn2)CC1`, the cytotoxicity at 10 µM is -8.39%. For the compound `Cc1csc(N2CCCN(C(=O)C(C)n3cncn3)CC2)n1` (stereo unspecified), the cytotoxicity at 10 µM was -3.6%. With `O=C(Nc1nccs1)NC1CCN(Cc2ccccn2)CC1`, the cytotoxicity at 10 µM was -5.72%. As for `c1coc(-c2noc(CN3CCCCC3Cn3cncn3)n2)c1` (stereo unspecified), the cytotoxicity at 10 µM was -0.915%. As for `Cc1cnn(CC2CCCCN2CCS(C)(=O)=O)c1` (stereo unspecified), the cytotoxicity at 10 µM was -13.7%.

For `Cc1nc(C)n(CC2CCCN2Cc2nc(C)c3ccccc3n2)n1` (stereo unspecified), the cytotoxicity at 10 µM was -12.4%. As for `Cc1cnn(CC2CCCN2C(=O)Cc2ccc(C)nc2)c1` (stereo unspecified), the cytotoxicity at 10 µM is -1.64%.

For `Cc1cc(C)n(C2CN(CC(=O)NC(C3CC3)C3CC3)C2)n1`, the cytotoxicity at 10 µM is -9.8%.

In the case of `CN(C)c1ccc(NC(=O)NCc2cccnc2N(C)C)cn1`, the cytotoxicity at 10 µM is -20.9%. Under `O=C(NCc1ccccn1)NCc1ccc(Cl)s1` stands -7.52%; under `CCc1nc(CN2CCCN(C(=O)CC3CCCC3)CC2)cs1`, -25.2%. Under `O=C(NCCN1CCCc2ccccc21)c1scnc1Cl` stands -3.41%. To `c1cnn(CC2CN(Cc3noc(C4CC4)n3)CCO2)c1` (stereo unspecified) belongs -0.842%; to `CCCc1n[nH]c(C2CN(CCNS(=O)(=O)CC)CCO2)n1` (stereo unspecified), 2.43%; to `O=C(NCC(=O)N1CCCCC1)c1ccoc1`, -6.07%.

As to `CC(C)c1cc(NC(=O)CN2CCC(N3CCNC3=O)CC2)on1`, the cytotoxicity at 10 µM is -10.7%. `Cc1cnn(CC2CCCCN2Cc2nnc(C3CC3)n2C)c1` (stereo unspecified): the cytotoxicity at 10 µM worked out at 2.36%.

Consider `Cc1nc(CN2CCOC(CN(C)c3cccnn3)C2)cs1` (stereo unspecified), for which the cytotoxicity at 10 µM was 0.938%.

Regarding `CN(C)c1ncc(-c2cccc(C(N)=O)c2)c(C2CNCCO2)n1` (stereo unspecified), the cytotoxicity at 10 µM was -2.77%.

For `Cc1nc(C2CCNC2)nc2c1CCC(=O)N2C` (stereo unspecified), the cytotoxicity at 10 µM worked out at 3.77%.

Take `O=C1CCCC2(CCN(C(=O)c3ccccn3)CC2)N1`: the cytotoxicity at 10 µM came to 3.03%. In the case of `COCC1CC2(CCN(C(=O)c3ccco3)CC2)CN1C(C)C` (stereo unspecified), the cytotoxicity at 10 µM was found to be 4.71%. In the case of `Cn1ccc(CN2CCC3(CCCN3CC3CC3)CC2)n1`, the cytotoxicity at 10 µM was -92.4%. With `O=C(NCc1cccs1)[C@H]1CO[C@H]2CCN(C3CCCC3)C[C@H]2C1`, the cytotoxicity at 10 µM was -110%.

On to `O=C1CC[C@H]2[C@@H](CCN2Cc2ccco2)N1`, for which the cytotoxicity at 10 µM is 2.82%.

Values taken from ChEMBL document CHEMBL4513216, “Probing the Open Global Health Chemical Diversity Library for Multistage-Active Starting Points for Next-Generation Antimalarials” (ACS Infect Dis, 2020).
